Converted amounts (≈) assume the structure as drawn.
Experiments:
[1] = system: HUVEC; experiment: Growth inhibitory activity against human umbilical vein endothelial cells (HUVEC) proliferation using MTT colorimetric method; type: functional, cell-based
Procedure, shortened: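 HUVEC seeded at 10,000 cells/well in growth-factor-containing EGM-2 and left 4 h to adhere. Compounds diluted in medium were added, followed by 72 h incubation at 37 in humidified 5% CO2. Viability was read by MTT colorimetric assay. IC50 came from nonlinear regression.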

[2] = system: HUVEC; experiment: Percentage inhibition against growth factor induced tube formation by human umbilical vein endothelial cells (HUVEC) at 10 ug/mL concentration; type: functional
Procedure, shortened: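 HUVEC plated at 5000 cells/well on solidified Matrigel and incubated 16 h at 37 in humidified 5% CO2, with compound at 10 μg/mL, in triplicate. Cells were then stained with toluidine blue in 4% paraformaldehyde and photographed. A blinded observer counted tube branches per well. Inhibition was expressed relative to untreated control.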

| Structure (SMILES) | IC50 [1] [µg/mL] | inhibition at 10 µg/mL [2] [%] |
| --- | --- | --- |
| CC1(C)CCC[C@]2(C)[C@H]3CC(=O)O[C@]3(C)CC[C@@H]12 | > 50 |  |
| C=C1[C@H](O[Si](C)(C)C(C)(C)C)C[C@H]2C(C)(C)CCC[C@]2(C)[C@H]1/C=C/c1ccoc1 | > 50 | 5 |
| C=C1[C@@H](O[Si](C)(C)C(C)(C)C)C[C@H]2C(C)(C)CCC[C@]2(C)[C@H]1C[C@@H](O)c1ccoc1 | 3.76 (≈ 8.69 µM) | 10 |
| C=C1[C@@H](O)C[C@H]2C(C)(C)CCC[C@]2(C)[C@H]1C[C@@H](O)c1ccoc1 | 15 (≈ 47.2 µM) | 0 |
| C=C1[C@@H](O)C[C@H]2C(C)(C)CCC[C@]2(C)[C@H]1C[C@H](O)c1ccoc1 | 29.7 (≈ 93.2 µM) | 10 |
| C=C1[C@@H](O[Si](C)(C)C(C)(C)C)C[C@H]2C(C)(C)CCC[C@]2(C)[C@H]1/C=C/c1ccoc1 | > 50 | 22 |
| C=C1[C@@H](O[Si](C)(C)C(C)(C)C)C[C@H]2C(C)(C)CCC[C@]2(C)[C@H]1C[C@H](O)c1ccoc1 | 7.71 (≈ 17.8 µM) | 20 |
| C=C1[C@H](O)C[C@H]2C(C)(C)CCC[C@]2(C)[C@H]1/C=C/c1ccoc1 | 3.12 (≈ 10.4 µM) | 90 |
| C=C1[C@@H](O)C[C@H]2C(C)(C)CCC[C@]2(C)[C@H]1/C=C/c1ccoc1 [CORONARIN A] | 4.22 (≈ 14 µM) | 55 |
| C=C[C@](C)(O)CC[C@@H]1[C@@]2(C)CCCC(C)(C)[C@@H]2CC[C@@]1(C)O [SCLAREOL] | > 50 |  |

Reference: ChEMBL document CHEMBL1145734, “A study on the synthesis of antiangiogenic (+)-coronarin A and congeners from (+)-sclareolide” (Bioorg Med Chem Lett, 2003)
